Cmax and T max data for two molecules are collected here from ChEMBL document CHEMBL1123485, “A lymphotropic prodrug of L-dopa: synthesis, pharmacological properties, and pharmacokinetic behavior of 1,3-dihexadecanoyl-2-[(S)-2-amino-3-(3,4-dihydroxyphenyl)prop anoyl] propane-1,2,3-triol” (J Med Chem, 1986).

Data set [1] deals with Mus musculus. As to the kind of experiment: Peak plasma concentration expresses the ability of compound for the release of L-Dopa in the plasma of mouse after oral administration of 0.5 mmol/kg. Conditions: in vivo.
The test system of data set [2] is Rattus norvegicus. As to the kind of experiment: Peak plasma concentration expresses the ability of compound for the release of L-Dopa in the plasma of rat after oral administration of 0.5 mmol/kg. Conditions: in vivo.
The nature of data set [3]: Peak plasma concentration expresses the ability of compound for the release of L-Dopa in the plasma of monkey after oral administration of 0.5 mmol/kg. Conditions: simiiformes, in vivo.
Data set [4] is described as follows: Peak plasma concentration expresses the ability of compound for the release of dopamine in the plasma of monkey after oral administration of 0.5 mmol/kg. The conditions noted are these: simiiformes, in vivo.
The nature of data set [5]: Time of maximum L-Dopa plasma concentration was measured in mouse ofter oral administration of the compound. The conditions noted are these: in vivo.
The subject of data set [6] is Mus musculus. Briefly: Peak plasma concentration expresses the ability of compound for the release of dopamine in the plasma of mouse after oral administration of […]. It is filed as ADME, organism-based. Details: route oral. Conditions: in vivo. Summed up: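 Male NMRI mice (20–25 g), five per time point and compound, received 0.5 mmol/kg orally. They were decapitated at 10, 20 and 30 min and 1–6 h. Blood was collected, deproteinized with perchloric acid and assayed for L-Dopa and dopamine by HPLC with fluorometric detection. Cmax is given in nmol/mL and tmax in min.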

The test system of data set [7] is Rattus norvegicus. As to the kind of experiment: Peak plasma concentration expresses the ability of compound for the release of dopamine in the plasma of rat after oral administration of 0.5 mmol/kg. Conditions: in vivo.
For data set [8], the system named is Rattus norvegicus. Briefly: Time of maximum L-Dopa plasma concentration was measured in rat ofter oral administration of the compound. The format is ADME, organism-based. Conditions: in vivo. The procedure, abridged:
(§1)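 Overnight-fasted male Wistar rats (230–250 g), five per compound, received 0.5 mmol/kg orally. Tail-vessel blood was sampled at 10, 20 and 30 min and 1–6 h. Plasma was deproteinized with perchloric acid and centrifuged, then L-Dopa and dopamine were measured by reversed-phase HPLC with fluorometric detection, quantified by peak area. Cmax (nmol/mL) and tmax (min) were taken from the mean curves.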

The nature of data set [9]: Time of maximum L-Dopa plasma concentration was measured in monkey ofter oral administration of the compound. The format is ADME, organism-based. Conditions: simiiformes, in vivo. Summed up:
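A single male Cynomolgus monkey (2.7 kg) was fasted 12 h and given 0.5 mmol/kg orally. Blood was drawn from the femoral vein, and plasma L-Dopa and dopamine were assayed by HPLC with fluorometric detection. Cmax is the peak plasma concentration (nmol/mL); tmax is the time of that peak (min).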

Data set [10] has as its system Rattus norvegicus. Briefly: Time of maximum dopamine plasma concentration was measured in rat ofter oral administration of the compound. The format is ADME, organism-based. Conditions: in vivo. Summed up: as §1

Values joined by “and” are separate entries in the source; they are usually repeats but may differ in a detail not shown here. Identical values can stand only once.

On to `N[C@@H](Cc1ccc(O)c(O)c1)C(=O)O` [LEVODOPA], for which the Cmax was 1.12 nM ml-1 in the data set on Mus musculus [1], 16.2 nM ml-1 with Rattus norvegicus [2], 9.5 nM ml-1 in [3] and 8.1 nM ml-1 in data set [4]. In data set [5], the T max is recorded as 30 min.
Turning to `CCCCCCCCCCCCCCCC(=O)OCC(COC(=O)CCCCCCCCCCCCCCC)OC(=O)C(N)Cc1ccc(O)c(O)c1` (centres undefined), the Cmax is 1.6 nM ml-1 and 3.54 nM ml-1 in the data set with Mus musculus [6]; 17.1 nM ml-1 in the data set on Rattus norvegicus [7]; 24.6 nM ml-1 with Rattus norvegicus [2]; 18.3 nM ml-1 in data set [3]; 6.1 nM ml-1 in data set [4]. The T max in the data set with Rattus norvegicus [8] is 180 min; in data set [5] it was 120 min; in data set [9], 110 min; in the data set with Rattus norvegicus [10] it was 240 min and 150 min.
